From ChEMBL document CHEMBL3232879, “4,5,6,7-Tetrahydro-isoxazolo-[4,5-c]-pyridines as a new class of cytotoxic Hsp90 inhibitors” (Eur J Med Chem, 2014)
Active and inactive are the calls of the source. The rule behind the calls is not given here.

Experiments:
[1] = test system: NCI-H460; test: Cytotoxicity against human NCI-H460 cells assessed as growth inhibition after 72 hrs by sulforhodamine B assay; type: functional, cell-based; conditions: NCI-H460, 72 h
In short: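 Log-phase NCI-H460 cells seeded, drug added 24 h later, exposed 72 h. Survival read by sulforhodamine B staining. IC50 fitted by curve analysis as the concentration halving cell number relative to untreated controls.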

[2] = molecular target: Heat shock protein HSP 90-alpha (Homo sapiens, UniProt P07900); test: Displacement of GM-FTC from Hsp90-alpha (unknown origin) after 4 hrs by fluorescence polarization assay
[3] = test system: K562; test: Cytotoxicity against human K562 cells assessed as growth inhibition after 72 hrs by trypan blue exclusion assay; type: functional, cell-based; conditions: for IC50: K562, 72 h
In short: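 K562 cells, 2×10^5 per well in 1 mL complete medium, exposed to a range of drug concentrations. Cells stained with trypan blue and counted on a hemocytometer; dye-uptaking cells scored nonviable. Viable count expressed as percent of control proliferation; IC50 is the concentration giving 50% growth inhibition. Methods give 48 h incubation, table footnote 72 h exposure.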

[4] = test system: K562; test: Cell cycle arrest in human K562 cells assessed as accumulation at G1 phase at 75 uM after 24 hrs by propidium iodide staining-based flow cytometric analysis; type: functional
In short: (§1)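 K562 cells exposed for 24 h, then washed once in ice-cold PBS. Resuspended at 1×10^6 cells/mL in a hypotonic solution of propidium iodide in 0.1% sodium citrate with 0.03% (v/v) Nonidet P-40 for 30 min. Filtered through nylon cloth, then single-parameter DNA fluorescence histograms read by flow cytometry. Cell-cycle phase distribution obtained by modelling, with untreated cells as control.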

[5] = test system: K562; test: Cell cycle arrest in human K562 cells assessed as reduction of S phase fraction at 75 uM after 24 hrs by propidium iodide staining-based flow cytometric analysis; type: functional; in short: as §1
[6] = test system: K562; test: Induction of apoptosis in human K562 cells assessed as hypoploid nuclei accumulated in sub-G0-G1 phase after 72 hrs by propidium iodide staining-based fluorescence microscopic analysis; conditions: K562, 72 h
[7] = test system: K562; test: Cell cycle arrest in human K562 cells assessed as accumulation at G1 phase at 10 uM after 24 hrs by propidium iodide staining-based flow cytometric analysis; type: functional; in short: as §1
[8] = test system: K562; test: Cell cycle arrest in human K562 cells assessed as reduction of S phase fraction at 10 uM after 24 hrs by propidium iodide staining-based flow cytometric analysis; type: functional; in short: as §1
[9] = test system: K562; test: Cell cycle arrest in human K562 cells assessed as accumulation at G1 phase at 1 uM after 24 hrs by propidium iodide staining-based flow cytometric analysis; type: functional; in short: as §1
[10] = test system: K562; test: Cell cycle arrest in human K562 cells assessed as reduction of S phase fraction at 1 uM after 24 hrs by propidium iodide staining-based flow cytometric analysis; type: functional; in short: as §1

| SMILES | IC50 [1] [nM] | IC50 [2] [nM] | further results |
| --- | --- | --- | --- |
| CCNC(=O)c1noc2c1CN(C(=O)Nc1cc(C(C)C)c(O)cc1O)CC2 | > 1000 | > 100000 | – |
| CCOC(=O)c1noc2c1CN(C(=O)c1cc(C(C)C)c(O)cc1O)CC2 | 870 | 100 | – |
| CCNC(=O)c1noc2c1CN(C(=O)c1cc(Cl)c(O)cc1O)CC2 | 9700 | 110 | growth inhibition (GI) [3]: Dose-dependent effect; IC50 [3]: 32600 nM; Activity [4]: Active; Activity [5]: Active; AC50 [6]: > 100 µM |
| CC(C)c1cc(C(=O)N2CCc3onc(C(=O)NCCCl)c3C2)c(O)cc1O | 200 | 34 | – |
| CCNC(=O)c1noc2c1CN(C(=O)c1cc(C(C)C)c(OC(C)=O)cc1OC(C)=O)CC2 | 230 | – | – |
| CCOC(=O)c1noc2c1CN(C(=O)c1ccc(O)cc1O)CC2 | > 20000 | 3900 | – |
| CCOC(=O)c1noc2c1CN(C(=O)c1cc(Cl)c(O)cc1O)CC2 | > 20000 | 160 | – |
| CCNC(=O)c1noc2c1CN(C(=O)c1cc(C(C)C)c(O)cc1O)CC2 | 450 | 29 | growth inhibition (GI) [3]: Dose-dependent effect; IC50 [3]: 720 nM; Activity [7]: Active; Activity [8]: Active; AC50 [6]: 5.4 µM |
| CCNC(=O)c1noc2c1CN(C(=O)c1ccc(O)cc1O)CC2 | > 20000 | 1200 | – |
| CCNC(=O)c1noc2c1CN(Cc1cc(Cl)c(O)cc1O)CC2 | > 20000 | 1400 | – |
| COC(=O)c1noc2c1CN(C(C)=O)CC2 | > 1000 | > 100000 | – |
| CC(C)c1cc(C(=O)N2CCc3onc(C(=O)NCCN4CCOCC4)c3C2)c(O)cc1O | 190 | 54 | – |
| CC(C)c1cc(C(=O)N2CCc3onc(C(=O)NC4CCCC4)c3C2)c(O)cc1O | 900 | 68 | – |
| C=CCNC1=C2C[C@@H](C)C[C@H](OC)[C@H](O)[C@@H](C)/C=C(\C)[C@H](OC(N)=O)[C@@H](OC)/C=C\C=C(/C)C(=O)NC(=CC1=O)C2=O [TANESPIMYCIN] | – | – | IC50 [3]: 150 nM; Activity [9]: Active; Activity [10]: Active; AC50 [6]: 3.1 µM |
| CCNC(=O)c1noc2c1CN(C(=O)Nc1cc(Cl)c(O)cc1O)CC2 | > 1000 | > 100000 | – |
